The test system of assay [1] is SK-OV-3. Description: Cytotoxicity against human SKOV3 cells after 48 hrs by MTT assay. The settings on record: SK-OV-3, 48 h. The assay is classed as functional, cell-based. In a few lines: (§1)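 Log-phase cells were seeded at about 1 × 10⁵ cells/mL in 96-well plates and allowed to settle 12 h at 37 °C in 5% CO₂. Compounds were added at five concentrations for 48 h. Absorbance was read at dual wavelength 570/630 nm. Survival was expressed as a percentage of control, and IC50 was calculated by the Bliss method (n = 5). Each test was run in triplicate.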

The subject of assay [2] is A549. Description: Cytotoxicity against human A549 cells after 48 hrs by MTT assay. As to conditions: A549, 48 h. The class given is functional, cell-based. In a few lines: as §1
The species named for assay [3] is Sus scrofa. Description: Inhibition of porcine brain tubulin polymerization at 15 uM measured at 1 min interval for 40 mins by spectrophotometric method. In a few lines:
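Purified brain tubulin, final 3.0 mg/mL, was added to start the reaction in 80 mM PIPES pH 6.9, 2.0 mM MgCl₂, 0.5 mM EGTA, 1 mM GTP and 10.2% glycerol, with the other components prewarmed to 37 °C. Compounds were tested at 10 or 15 µM. Polymerization at 37 °C was followed as absorbance at 340 nm over 40 min.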

In assay [4] the test system is NCI-H460. Description: Induction of apoptosis in human NCI-H460 cells assessed as early apoptotic cells at 5 uM after 24 hrs by Annexin V-FITC/propidium iodide staining based flow cytometric method (reference value: 1.55%). The assay is classed as functional.
For assay [5], the system named is NCI-H460. As to the kind of experiment: Induction of apoptosis in human NCI-H460 cells assessed as late apoptotic cells at 10 uM after 24 hrs by Annexin V-FITC/propidium iodide staining based flow cytometric method (reference value: 0.839%). The assay is classed as functional.
The test system of assay [6] is NCI-H460. As to the kind of experiment: Induction of apoptosis in human NCI-H460 cells assessed as necrotic cells at 10 uM after 24 hrs by Annexin V-FITC/propidium iodide staining based flow cytometric method (reference value: 1.84%). The class given is functional.
Assay [7] deals with NCI-H460. Description: Induction of apoptosis in human NCI-H460 cells assessed as increase in ROS generation after 24 hrs by DCFH-DA staining based flow cytometric method. The assay is classed as functional, cell-based. In a few lines:
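NCI-H460 cells in six-well plates were treated 24 h at 5 or 10 µM, with untreated cells as control. Cells were pelleted at 2000 rpm, washed twice in ice-cold PBS and resuspended in 10 µM DCFH-DA in cell-free medium for 20 min at 37 °C in the dark. After two more PBS washes, fluorescence was read by flow cytometry.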

For assay [8], the system named is NCI-H460. As to the kind of experiment: Disruption of mitochondrial membrane potential in human NCI-H460 cells assessed as intact mitochondrial membrane potential at 10 uM after 24 hrs by JC-1 staining based flow cytometric method (reference value: 11.9%). The class given is functional. In a few lines: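 NCI-H460 cells were treated 24 h at 5 or 10 µM, with untreated cells as control. The medium was replaced, and the JC-1 probe was added 20 min later. Cells were then pelleted at 2000 rpm, washed twice in ice-cold PBS and analysed by flow cytometry with excitation at 488 nm and emission at 530 and 590 nm.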

Assay [9] relates to NCI-H460. As to the kind of experiment: Induction of apoptosis in human NCI-H460 cells assessed as increase in cytochrome c release from mitochondria to cytosol after 48 hrs by Western blot method. The assay is classed as functional, cell-based. In a few lines:
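NCI-H460 cells were treated 48 h at various concentrations. Cells were washed in ice-cold PBS and lysed on ice for 20 min, and lysates were spun at 20000 g and 4 °C for 5 min. Protein was quantified by BCA, and equal amounts were run on 12% SDS-PAGE and transferred to PVDF. Membranes were blocked in 5% milk/TBST, probed overnight at 4 °C with primary antibodies (β-actin as reference), then with peroxidase secondary for 2 h. Bands were detected by chemiluminescence.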

Active and inactive are the calls of the source. The rule behind the calls is not given here.

With `COc1ccc(/C=C/C(=O)c2cc(OC)c(OC)c(OC)c2)cc1OCC(=O)Nc1ccccc1Cl`, the IC50 in assay [1] was 6.28 µM; in assay [2], 5.21 µM. For the same compound, the inhibition result in [3] was “Active”. Besides, the Activity in [4] is 11.9%; in [5], 42.7%; in assay [6], 10.9%; in [7], “Dose-dependent effect”; in [8], 26.2%; in [9], “Dose-dependent effect”.

The record behind these values is ChEMBL document CHEMBL4028810, “Synthesis and biological evaluation of novel chalcone derivatives as a new class of microtubule destabilizing agents” (Eur J Med Chem, 2017).
